Data taken from ChEMBL document CHEMBL5154773, “Development of Sulfamoylated 4-(1-Phenyl-1H-1,2,3-triazol-4-yl)phenol Derivatives as Potent Steroid Sulfatase Inhibitors for Efficient Treatment of Breast Cancer” (J Med Chem, 2022).
The source made the active and inactive calls. No cut-off for these calls is given here.

Experiments:
[1] = Toxicity in BALB/c mouse allografted with mouse 67NR cells assessed as effect on erythrocyte count at 50 mg/kg, po for 5 days a week; assay type: organism-based; details: in vivo, 168 h, time 1 weeks
[2] = test system: Mus musculus; assay: In vivo inhibition of STS in BALB/c mouse allografted with mouse 67NR cells assessed as reduction in estradiol level in plasma at 50 mg/kg, po administered 5 days a week by ELISA; assay type: functional, organism-based; details: time 1.0 weeks
[3] = Toxicity in BALB/c mouse assessed as toxic effects at 10 to 50 mg/kg, po for 5 days a week for 2 weeks; assay type: organism-based; details: in vivo, 336 h, dose 10-50 mg/kg
Outline: (§1)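 Female BALB/c mice, three per dose, received oral doses of 10 mg/kg/day, 5 days a week for 2 weeks. Later mice received 20 or 50 mg/kg. Body weight and general health, including feces, were followed. After cervical dislocation, liver, kidney and spleen were weighed, and liver, kidneys, intestines and spleen were assessed macroscopically.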

[4] = Toxicity in BALB/c mouse assessed as body weight loss at 10 to 50 mg/kg, po for 5 days a week for 2 weeks; assay type: organism-based; details: in vivo, 336 h, dose 10-50 mg/kg; outline: as §1
[5] = Toxicity in BALB/c mouse assessed as change in feces consistency at 50 mg/kg, po for 5 days a week for 2 weeks; assay type: organism-based; details: in vivo, 336 h; outline: as §1
[6] = Toxicity in BALB/c mouse assessed as macroscopic changes in liver at 10 to 50 mg/kg, po for 5 days a week for 2 weeks; assay type: organism-based; details: in vivo, 336 h, dose 10-50 mg/kg; outline: as §1
[7] = Toxicity in BALB/c mouse assessed as macroscopic changes in kidneys at 10 to 50 mg/kg, po for 5 days a week for 2 weeks; assay type: organism-based; details: in vivo, 336 h, dose 10-50 mg/kg; outline: as §1
[8] = Toxicity in BALB/c mouse assessed as macroscopic changes in intestines at 10 to 50 mg/kg, po for 5 days a week for 2 weeks; assay type: organism-based; details: in vivo, 336 h, dose 10-50 mg/kg; outline: as §1
[9] = Toxicity in BALB/c mouse assessed as macroscopic changes in spleen at 10 to 50 mg/kg, po for 5 days a week for 2 weeks; assay type: organism-based; details: in vivo, 336 h, dose 10-50 mg/kg; outline: as §1
[10] = Toxicity in BALB/c mouse assessed as weight change of liver at 10 to 50 mg/kg, po for 5 days a week for 2 weeks; assay type: organism-based; details: in vivo, 336 h, dose 10-50 mg/kg; outline: as §1
[11] = Toxicity in BALB/c mouse assessed as weight change of kidney at 10 to 50 mg/kg, po for 5 days a week for 2 weeks; assay type: organism-based; details: in vivo, 336 h, dose 10-50 mg/kg; outline: as §1
[12] = Toxicity in BALB/c mouse assessed as weight change of spleen at 10 to 50 mg/kg, po for 5 days a week for 2 weeks; assay type: organism-based; details: in vivo, 336 h, dose 10-50 mg/kg; outline: as §1
[13] = Toxicity in BALB/c mouse assessed as maximum tolerated dose administered orally for 5 days a week; details: in vivo, route po, time 1 weeks
Outline: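 Female Balb/c mice, three per dose, were dosed per os, starting at 10 mg/kg/day and then at 20 and 50 mg/kg, 5 days a week for 2 weeks. Body weight and general health were followed. At autopsy, liver, kidney and spleen were weighed and examined macroscopically.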

[14] = Toxicity in BALB/c mouse allografted with mouse 67NR cells assessed as body weight loss at 50 mg/kg, po for 5 days a week and measured 3 times a week relative to control; assay type: organism-based; details: in vivo, 168 h, time 1 weeks
[15] = Toxicity in BALB/c mouse allografted with mouse 67NR cells assessed as enlarged liver at 50 mg/kg, po for 5 days a week; assay type: organism-based; details: in vivo, 168 h, time 1 weeks
[16] = Toxicity in BALB/c mouse allografted with mouse 67NR cells assessed as increase in alanine aminotransferase levels in plasma at 50 mg/kg, po for 5 days a week; assay type: organism-based; details: in vivo, 168 h, time 1 weeks
[17] = Toxicity in BALB/c mouse allografted with mouse 67NR cells assessed as increase in aspartate aminotransferase levels in plasma at 50 mg/kg, po for 5 days a week; assay type: organism-based; details: in vivo, 168 h, time 1 weeks
[18] = Toxicity in BALB/c mouse allografted with mouse 67NR cells assessed as decrease in spleen weight at 50 mg/kg, po for 5 days a week; assay type: organism-based; details: in vivo, 168 h, time 1 weeks
[19] = Toxicity in BALB/c mouse allografted with mouse 67NR cells assessed as decrease in lymphocyte count at 50 mg/kg, po for 5 days a week; assay type: organism-based; details: in vivo, 168 h, time 1 weeks
[20] = Toxicity in BALB/c mouse allografted with mouse 67NR cells assessed as increase in monocyte count at 50 mg/kg, po for 5 days a week; assay type: organism-based; details: in vivo, 168 h, time 1 weeks
[21] = Toxicity in BALB/c mouse allografted with mouse 67NR cells assessed as increase in granulocyte count at 50 mg/kg, po for 5 days a week; assay type: organism-based; details: in vivo, 168 h, time 1 weeks
[22] = Toxicity in BALB/c mouse allografted with mouse 67NR cells assessed as effect on hemoglobin levels at 50 mg/kg, po for 5 days a week; assay type: organism-based; details: in vivo, 168 h, time 1 weeks
[23] = Toxicity in BALB/c mouse allografted with mouse 67NR cells assessed as effect on hematocrit levels at 50 mg/kg, po for 5 days a week; assay type: organism-based; details: in vivo, 168 h, time 1 weeks
[24] = Toxicity in BALB/c mouse allografted with mouse 67NR cells assessed as increase in blood urea levels at 50 mg/kg, po for 5 days a week; assay type: organism-based; details: in vivo, 168 h, time 1 weeks
[25] = In vivo inhibition of STS in BALB/c mouse allografted with mouse 67NR cells assessed as residual enzyme activity in tumor lysates using [3H]E1S as substrate at 50 mg/kg, po for 5 days a week followed by incubation of tumor lysates with [3H]E1S for 3 hrs by radioisotope enzymatic assay (reference value: 100%); assay type: functional, Neoplasm; details: time 1 weeks
[26] = In vivo inhibition of STS in BALB/c mouse allografted with mouse 67NR cells assessed as residual enzyme activity in liver lysates using [3H]E1S as substrate at 50 mg/kg, po for 5 days a week followed by incubation of […] with [3H]E1S for 3 hrs by radioisotope enzymatic assay (reference value: 100%); assay type: functional; details: time 1 weeks
[27] = molecular target: T1, Steryl-sulfatase (Homo sapiens, UniProt P08842); assay: Inhibition of human placental STS using [3H]E1S as substrate incubated for 3 hrs by radioisotope enzymatic assay; assay type: tissue-based, Placenta
T1 sequence (P08842 whole entry): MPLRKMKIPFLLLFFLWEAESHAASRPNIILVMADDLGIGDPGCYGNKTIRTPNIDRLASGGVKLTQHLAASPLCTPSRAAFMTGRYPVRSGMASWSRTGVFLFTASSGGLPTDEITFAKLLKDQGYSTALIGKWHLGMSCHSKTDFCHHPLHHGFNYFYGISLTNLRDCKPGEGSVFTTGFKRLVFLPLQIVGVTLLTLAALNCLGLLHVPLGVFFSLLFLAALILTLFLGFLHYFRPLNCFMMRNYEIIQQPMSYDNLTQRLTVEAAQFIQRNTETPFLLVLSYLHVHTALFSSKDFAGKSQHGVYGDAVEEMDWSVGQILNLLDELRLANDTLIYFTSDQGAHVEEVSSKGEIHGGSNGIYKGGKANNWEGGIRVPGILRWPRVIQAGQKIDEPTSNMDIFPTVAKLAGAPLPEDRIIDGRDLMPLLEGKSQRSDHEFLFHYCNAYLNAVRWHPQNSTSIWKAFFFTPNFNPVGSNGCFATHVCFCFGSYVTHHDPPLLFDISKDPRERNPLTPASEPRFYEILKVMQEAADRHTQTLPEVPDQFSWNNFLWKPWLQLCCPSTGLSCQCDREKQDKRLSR
Outline: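 Purified placental STS, 5 U (1 U hydrolyses 100 μM NPS in 1 h at 37 °C), incubated with [3H]E1S (3 nM, 4 × 10⁴ Bq) and inhibitor in 20 mM Tris-HCl pH 7.4 for 3 h at 37 °C. The hydrolysis product was extracted into toluene and counted. Results are expressed as residual STS activity (%) from triplicate runs.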

## NS(=O)(=O)Oc1ccc(-c2cn(-c3cc(F)cc(F)c3)nn2)cc1
[1]
  Activity: Non-Toxic
[2]
  inhibition: Active
[3]
  Activity: Non-Toxic
[4]
  Activity: Non-Toxic
[5]
  Activity: Toxic
[6]
  Activity: Non-Toxic
[7]
  Activity: Non-Toxic
[8]
  Activity: Non-Toxic
[9]
  Activity: Non-Toxic
[10]
  Activity: Non-Toxic
[11]
  Activity: Non-Toxic
[12]
  Activity: Non-Toxic
[13]
  MTD at 168 h: 50 mg/kg
[14]
  Activity: 4.5%
[15]
  Activity: Toxic
[16]
  Activity: Toxic
[17]
  Activity: Toxic
[18]
  Activity: Toxic
[19]
  Activity: Toxic
[20]
  Activity: Toxic
[21]
  Activity: Toxic
[22]
  Activity: Non-Toxic
[23]
  Activity: Non-Toxic
[24]
  Activity: Toxic
[25]
  Activity: 1.3%
[26]
  Activity: 10.1%
[27]
  IC50: 36.8 nM
